# How the values were obtained:
# Assay type in all cases: cell-based
# [1] = Binding affinity to two PBDs of N36 trimer of gp41 in HIV1 NL4-3 infected in human TZM-bl cells assessed as inhibition of viral fusion incubated for 48 hrs by Steady-Glo luciferase assay; conditions: Human immunodeficiency virus 1, NL4-3, TZM-bl
# [2] = Cytotoxicity against human TZM-bl cells assessed as reduction in cell viability incubated for 48 hrs by CellTiter 96 aqueous nonradioactive cell proliferation assay
# In short: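 TZM-bl cells with serially diluted compounds, no virus, otherwise as in infection assay (48 h culture); viability read by CellTiter 96 non-radioactive cell proliferation assay.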
# TZM-bl = assay: Binding affinity to two PBDs of N36 trimer of gp41 in HIV1 NL4-3 infected in human TZM-bl cells assessed as inhibition of viral fusion at 50 uM incubated for 48 hrs by Steady-Glo luciferase assay; conditions: Human immunodeficiency virus 1
IC50 [1],Compound,CC50 at 48 h [2],inhibition (TZM-bl)
22.8 µM,CC(C)C[C@H](NC(=O)c1ccc(NC(=O)[C@H](Cc2c[nH]c3ccccc23)NC(=O)CCC(=O)NCCOCCOCCOCCNC(=O)CCC(=O)N[C@@H](Cc2c[nH]c3ccccc23)C(=O)Nc2ccc(C(=O)N[C@@H](CC(C)C)C(=O)O)cc2OCCc2c[nH]c3ccccc23)c(OCCc2c[nH]c3ccccc23)c1)C(=O)O,> 50 µM,
0.118 µM,Cc1cn([C@H]2C[C@H](N=[N+]=[N-])[C@@H](CO)O2)c(=O)[nH]c1=O [ZIDOVUDINE],> 100 µM,
15 µM,CC(C)C[C@H](NC(=O)c1ccc(NC(=O)[C@H](Cc2c[nH]c3ccccc23)NC(=O)CCC(=O)NCCOCCOCCOCCOCCOCCOCCOCCOCCOCCOCCOCCNC(=O)CCC(=O)N[C@@H](Cc2c[nH]c3ccccc23)C(=O)Nc2ccc(C(=O)N[C@@H](CC(C)C)C(=O)O)cc2OCCc2c[nH]c3ccccc23)c(OCCc2c[nH]c3ccccc23)c1)C(=O)O,> 50 µM,
1.7 µM,CC(C)C[C@H](NC(=O)c1ccc(NC(=O)[C@H](Cc2c[nH]c3ccccc23)NC(=O)CCC(=O)NCCOCCOCCOCCOCCOCCOCCOCCOCCOCCNC(=O)CCC(=O)N[C@@H](Cc2c[nH]c3ccccc23)C(=O)Nc2ccc(C(=O)N[C@@H](CC(C)C)C(=O)O)cc2OCCc2c[nH]c3ccccc23)c(OCCc2c[nH]c3ccccc23)c1)C(=O)O,> 50 µM,
,CC(C)C[C@H](NC(=O)c1ccc(NC(=O)[C@H](Cc2c[nH]c3ccccc23)NC(=O)CCC(=O)NCCOCCOCCOCCOCCOCCOCCOCCOCCOCCNC(=O)CCC(=O)O)c(OCCc2c[nH]c3ccccc23)c1)C(=O)O,> 50 µM,7%
10.2 µM,COc1ccc(C[C@H](NC(=O)CCC(=O)NCCOCCOCCOCCOCCOCCOCCOCCOCCOCCNC(=O)CCC(=O)N[C@@H](Cc2ccc(OC)cc2)C(=O)Nc2ccc(C(=O)N[C@@H](Cc3c[nH]c4ccccc34)C(=O)O)cc2OCCc2c[nH]c3ccccc23)C(=O)Nc2ccc(C(=O)N[C@@H](Cc3c[nH]c4ccccc34)C(=O)O)cc2OCCc2c[nH]c3ccccc23)cc1,> 50 µM,
17 µM,CC(C)C[C@H](NC(=O)c1ccc(NC(=O)[C@H](Cc2c[nH]c3ccccc23)NC(=O)CCC(=O)NCCOCCOCCOCCOCCOCCOCCOCCNC(=O)CCC(=O)N[C@@H](Cc2c[nH]c3ccccc23)C(=O)Nc2ccc(C(=O)N[C@@H](CC(C)C)C(=O)O)cc2OCCc2c[nH]c3ccccc23)c(OCCc2c[nH]c3ccccc23)c1)C(=O)O,> 50 µM,
,COc1ccc(C[C@H](N)C(=O)Nc2ccc(C(=O)N[C@@H](Cc3c[nH]c4ccccc34)C(=O)O)cc2OCCc2c[nH]c3ccccc23)cc1,> 50 µM,0%
1.6 µM,N[C@@H](CC(=O)O)C(=O)Nc1ccc(C(=O)N[C@@H](Cc2c[nH]c3ccccc23)C(=O)O)cc1OCCc1c[nH]c2ccccc12,> 50 µM,
,CC(C)C[C@H](NC(=O)c1ccc(NC(=O)[C@@H](N)Cc2c[nH]c3ccccc23)c(OCCc2c[nH]c3ccccc23)c1)C(=O)O,> 50 µM,1%
23.8 µM,CC(C)C[C@H](NC(=O)c1ccc(NC(=O)[C@H](Cc2c[nH]c3ccccc23)NC(=O)CCC(=O)NCCOCCNC(=O)CCC(=O)N[C@@H](Cc2c[nH]c3ccccc23)C(=O)Nc2ccc(C(=O)N[C@@H](CC(C)C)C(=O)O)cc2OCCc2c[nH]c3ccccc23)c(OCCc2c[nH]c3ccccc23)c1)C(=O)O,> 50 µM,
17.3 µM,CC(C)C[C@H](NC(=O)c1ccc(NC(=O)[C@H](Cc2c[nH]c3ccccc23)NC(=O)CCC(=O)NCCOCCOCCOCCOCCOCCNC(=O)CCC(=O)N[C@@H](Cc2c[nH]c3ccccc23)C(=O)Nc2ccc(C(=O)N[C@@H](CC(C)C)C(=O)O)cc2OCCc2c[nH]c3ccccc23)c(OCCc2c[nH]c3ccccc23)c1)C(=O)O,> 50 µM,
36.3 µM,O=C(O)C[C@H](NC(=O)CCC(=O)NCCOCCOCCOCCOCCOCCOCCOCCOCCOCCNC(=O)CCC(=O)N[C@@H](CC(=O)O)C(=O)Nc1ccc(C(=O)N[C@@H](Cc2c[nH]c3ccccc23)C(=O)O)cc1OCCc1c[nH]c2ccccc12)C(=O)Nc1ccc(C(=O)N[C@@H](Cc2c[nH]c3ccccc23)C(=O)O)cc1OCCc1c[nH]c2ccccc12,> 50 µM,

# From ChEMBL document CHEMBL4699628, “Bivalent HIV-1 fusion inhibitors based on peptidomimetics” (Bioorg Med Chem, 2020)
